Bioassay records deposited in PubChem BioAssay by The Scripps Research Institute Molecular Screening Center.
The list is not random: actives were taken first. Their share in the collection is about 3%.
TAAR1 antagonist – human TAAR1 antagonism. inhibition, % at 3 µM. AID 624466. 360,000 tested, 1.5% active. Q96RJ0. CHO RD-HGA16 TAAR1, Fluo-8 calcium fluorescence, antagonist;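 active = inhibition above a per-plate cutoff, the mean inhibition of test compounds on that plate plus 3 SD, cut at about 49% in these data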
Target sequence (Q96RJ0 whole entry, looked up): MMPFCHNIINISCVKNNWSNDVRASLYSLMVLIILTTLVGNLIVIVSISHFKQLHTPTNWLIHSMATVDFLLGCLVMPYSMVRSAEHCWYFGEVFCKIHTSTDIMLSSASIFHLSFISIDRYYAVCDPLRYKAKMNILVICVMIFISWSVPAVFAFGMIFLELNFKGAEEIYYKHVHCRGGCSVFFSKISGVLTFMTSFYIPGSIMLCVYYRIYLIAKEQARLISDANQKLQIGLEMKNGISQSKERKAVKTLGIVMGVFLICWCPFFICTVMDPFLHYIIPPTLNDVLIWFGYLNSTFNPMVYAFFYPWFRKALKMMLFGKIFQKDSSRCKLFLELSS
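Assay system: RD-HGA16 CHO cells with stable hTAAR1 and Gα16 / Reagent: EC80 β-phenethylamine stimulus / Doses: 3 µM, single point / Timing: dye loading 75 min at 37 °C, then 30 min room temperature / Measured by: Fluo-8 intracellular calcium dye fluorescence, real-time kinetic reads / Controls: vehicle wells and EC80 agonist wells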
CHRM4 agonist – CHRM4 agonism in calcium assay; P08173; CHO-K1 hM4/Gqi5, Fluo-8 calcium fluorescence; vehicle 0%, full acetylcholine response 100%; activation, % at 3 µM; 360,000 tested, 0.14% active; AID 624127;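 active = activation above the run mean over all test wells plus 3 SD, cut at about 32% in these data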;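 note: peak over basal fluorescence ratio per well then scaled between controls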
TAAR1 agonist – human TAAR1 agonism | CHO RD-HGA16 TAAR1, Fluo-8 calcium fluorescence; vehicle wells 0%, saturating PEA agonist 100% | activation, % at 3 µM | 360,000 tested, 0.99% active | AID 624467;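 active = activation above the mean activation of all test compounds in the run plus 3 SD, cut at about 38% in these data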
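Repeats: no replicates (n 1) | Material: CHO-derived RD-HGA16 cells with stable Gα16 and human TAAR1 | Technique: Kinetic Fluo-8 calcium fluorescence | Schedule: 17-24 h seeding, 75 min 37 °C dye, 30 min RT | Evaluation: % activation from peak over basal fluorescence ratio, DMSO-to-PEA scaled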
CHRM4 PAM – potentiates acetylcholine response at human M4 receptor. 360,000 tested, 0.4% active. AID 624126. activation, % at 3 µM. CHO-K1 hM4/Gqi5, Fluo-8 calcium fluorescence, ACh EC20; 0% = ACh EC20, 100% = maximal ACh. P08173;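 active = activation above its plate's cutoff, the mean activation of sample wells plus 3 SD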
CHRM4 antagonist – antagonists of human muscarinic M4 receptor (CHRM4); 360,000 tested, 0.73% active; inhibition, % at 3 µM; P08173; AID 624125; CHO-hM4 cells, ACh EC80, Fluo-8 calcium fluorescence;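 active = inhibition above its plate's cutoff, the mean inhibition of sample wells plus 3 SD, cut at about 27% in these data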
TAAR1 ag confirm – human TAAR1 agonism, confirmed | shares compounds with TAAR1 agonist | CHO RD-HGA16 TAAR1, Fluo-8 calcium fluorescence; scaled: DMSO 0%, maximal phenethylamine 100% | activation, % at 3 µM | 2,400 tested, 82% active;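 active = activation above a cutoff set at the run's mean compound activation plus 3 SD, cut at about 39% in these data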
Ga16 ag counter – counter-screen for TAAR1 agonists: nonselective agonists in parental cells; shares compounds with TAAR1 agonist; CHO-Ga16 parental, Fluo-8 calcium fluorescence; normalized to maximal ATP response, DMSO zero; activation, % at 3 µM; 2,400 tested, 50% active; AID 651787;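 active = activation above the run cutoff, the mean activation over all tested wells plus 3 SD, cut at about 12% in these data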
TAAR1 desens – counter-screen for human TAAR1 agonists: agonists that desensitize TAAR1 | CHO RD-HGA16 hTAAR1, Fluo-8 calcium, beta-PEA response inhibition | inhibition, % at 3 µM | 2,400 tested, 46% active | shares compounds with TAAR1 agonist;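 active = inhibition above the run cutoff, the mean inhibition of all test compounds plus 3 SD, cut at about 49% in these data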;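 note: beta-PEA stimulus applied at its EC80; loss of beta-PEA calcium signal after compound pretreatment read as receptor desensitization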
Ga16 antag count – nonselective Ga16 antagonism, counter-screen; inhibition, % at 3 µM; CHO-Ga16 ATP-induced calcium, Fluo-8 fluorescence; shares compounds with TAAR1 agonist; 2,400 tested, 39% active;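 active = inhibition above the plate's mean compound inhibition plus 3 SD, computed per plate, cut at about 22% in these data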
Numbers stand for hits; - = inactive; . = no result given.

SMILES	TAAR1 antagonist	CHRM4 agonist	TAAR1 agonist	CHRM4 PAM	CHRM4 antagonist	TAAR1 ag confirm	Ga16 ag counter	TAAR1 desens	Ga16 antag count
O=c1c2ccccc2nnn1CSc1ccccc1F	-	-	59.5	-	-	-	-	-	-
CCCCC1Cc2[nH]c(=S)[nH]c(=O)c2C(c2cccc3ccccc23)O1 (stereo unspecified)	-	-	-	-	-	.	.	.	.
Cc1[nH]c2ccccc2c1C(=O)COC(=O)C1CC(O)CN1S(=O)(=O)c1ccc(Cl)cc1 (stereo unspecified)	-	-	-	-	-	.	.	.	.
NC(N)=N/N=C(\N=Nc1ccccc1)c1ccc(Cl)cc1	-	-	49	-	-	76	38	77	50
CCOc1cc(/C=N/NC(N)=O)cc(Br)c1OCC(=O)Nc1ccccc1C	-	-	-	-	-	.	.	.	.
O=C(NCCc1ccccc1)c1cnc2n(c1=O)CCS2	.	-	.	-	-	.	-	.	-
CCOc1cc(CNCCc2ccc(S(N)(=O)=O)cc2)ccc1OCc1ccc(Cl)cc1	-	-	68.6	-	42.0	84.6	46.0	91.3	71.9
COc1cc(CNCCc2ccccc2)ccc1OCc1ccc(Cl)nc1	-	-	53.9	-	-	70.6	-	-	-
C[C@@H]1CN([C@@H](C)CO)C(=O)c2cc(C#CCN(C)C)cnc2O[C@H]1CN(C)Cc1ccc2c(c1)OCO2	-	-	-	-	-	.	.	.	.
CC(C)(C)OC(=O)C[C@@H]1C/C=C\C[C@H](CC(=O)NCCO)C(=O)N2CCC[C@H]2COC1=O	-	-	-	-	-	.	.	.	.
COC(=O)[C@]12CCCCC=C1N(Cc1ccc3c(c1)OCO3)C(=O)[C@H](CC(=O)NCCC(C)C)C2	-	-	-	-	-	.	.	.	.
O=C(CNCCc1ccccc1)N1CCc2ccccc2C1	-	-	81	-	-	99	-	89	-
CCN(Cc1ccncc1)Cc1c(O)ccc2ccccc12	-	-	53.2	-	-	54.6	-	-	-
COc1ccc(NC(=O)Cn2nnc(-c3ccccc3F)n2)cc1Cl	-	-	56.6	-	-	-	-	-	-
Cc1ccc(OP(=O)(Nc2c(C)n(C)n(-c3ccccc3)c2=O)Oc2ccc(C)cc2)cc1	-	-	50	-	-	-	-	-	-
Cc1cc(N2CCN(C(c3ccnc4ccccc34)c3nnnn3-c3c(C)cccc3C)CC2)c2ccccc2n1 (stereo unspecified)	-	-	-	-	-	.	.	.	.
O=C(COC(=O)/C=C/c1ccc(OC(F)F)cc1)NCc1cccs1	61	-	82	-	-	-	-	-	-
CC1=C(C)CS(=O)N(S(=O)(=O)c2ccccc2)C1 (stereo unspecified)	-	-	72.8	-	-	67.7	32.8	-	-
COC(=O)CNC(=O)CN(c1ccc(OC)cc1OC)S(=O)(=O)c1ccccc1	-	-	-	-	-	.	.	.	.
Nc1c(Cl)cc(C(=O)NC2CC2)cc1Cl	-	-	-	-	-	.	.	.	.
CCc1ccc(NC(=O)c2ccc3c(=O)n4c(nc3c2)CCCCC4)cc1	-	-	-	-	-	.	.	.	.
C=CCN=C1NC(c2cccc(Cl)c2)C(C(=O)OC)=C(C)N1Cc1ccc(C(F)(F)F)cc1 (stereo unspecified)	-	.	-	.	.	.	.	.	.
CC(=O)C1CCC2C3CC=C4CC(SC(=N)N)CCC4(C)C3CCC12C (stereo unspecified)	80.9	-	83.6	-	-	111.2	69.4	90.7	53.4
CC(C)(C)c1ccc(OCCCNCc2ccccc2)cc1	-	-	74	-	-	69	33	-	-
COc1ccc(Oc2cccc3c2S(=O)(=O)N(C2CC2)C[C@@H](COCc2ccccc2)O3)cc1	-	.	-	.	.	.	.	.	.
SMILES	TAAR1 antagonist	CHRM4 agonist	TAAR1 agonist	CHRM4 PAM	CHRM4 antagonist	TAAR1 ag confirm	Ga16 ag counter	TAAR1 desens	Ga16 antag count
COC(=O)C[C@H]1CC[C@@H](NC(=O)c2ccncc2)[C@@H](CO)O1	-	-	-	-	-	.	.	.	.
O=c1c2cnn(-c3ccc(F)cc3)c2ncn1Cc1ccccc1	50	-	43	-	-	-	-	-	-
COc1ccc2c(c1)C(SCC(=O)NCCc1ccccc1)CC(C)(C)O2 (stereo unspecified)	61.2	-	67.8	-	-	72.9	-	76.2	-
C[C@H](O)[C@@H]1CN2CCc3ccc(-c4ccc5c(c4)OCO5)cc3[C@@H]2C[C@@H]1N(C)C(=O)c1ccco1	-	.	-	.	.	.	.	.	.
O=C(NCc1ccc2c(c1)OCO2)c1nc(S(=O)(=O)Cc2ccccc2)ncc1Cl	-	-	-	-	-	.	.	.	.
Cn1cnnc1SCC(=O)Nc1ccc2nc(SCc3ccccc3Cl)sc2c1	-	-	-	-	-	.	.	.	.
CN1[C@@H]2CC[C@H]1CC(OC(=O)C(CO)c1ccccc1)C2 (stereo partly specified)	-	.	-	.	.	.	.	.	.
CC(=O)Oc1ccccc1Cn1c(C)c(C(=O)NCc2ccc(Cl)c(Cl)c2)sc1=O	-	-	-	-	-	.	.	.	.
CC1=NN(/C(=N\c2nnc(C)s2)Nc2ccc(C)cc2)[C@H](c2ccc(C)cc2)S1	-	-	-	-	-	.	.	.	.
COc1cc(/C=C(\C#N)C(=O)c2c(C)[nH]c3ccccc23)cc(OC)c1OC	-	-	-	-	-	.	.	.	.
CCOc1cc2c(C#N)c(N3CCNCC3)nc(N)c2c(N)n1	53.6	-	61.0	-	-	82.8	-	81.3	-
O=c1c2c3c(sc2n(CCN2CCOCC2)c(=O)n1C1CCCCC1)CCCCC3	-	.	-	.	.	.	.	.	.
CCn1cc(CN2CCC(C(=O)Nc3cccc(-c4cccc(F)c4)c3)CC2)cn1	-	-	-	-	-	.	.	.	.
CN(CC1COc2ccccc2O1)C(=O)c1cccc(S(=O)(=O)N2CCCC2)c1 (stereo unspecified)	-	-	-	-	-	.	.	.	.
S=C(NCCc1ccccc1)Nc1c(Cl)cccc1Cl	-	-	68	-	-	78	-	80	-
O=C(NCCc1ccccc1Cl)[C@@H]1CCCN1C(=O)[C@@H](NS(=O)(=O)c1ccc(F)cc1F)c1ccccc1	55.5	.	40.9	.	.	57.0	-	69.3	-
Cc1ccc(NC(=O)c2ccc(S(=O)(=O)N3CCCCC3)cc2)cc1	-	-	48	-	-	-	-	-	-
CC(C)c1ccc(N2C(=O)[C@@H]3Cc4ccccc4CN3C2=O)cc1	82	-	84	-	-	77	46	64	47
CSCC[C@H](NC(=O)COc1ccc(Cl)cc1)C(=O)N1CCC2(CC1)NCCc1[nH]cnc12	-	-	52.0	-	-	-	-	-	-
O=C(Nc1ccc2c(c1)OCCO2)C(C1CC1)n1c(=O)c(-c2cc3ccccc3[nH]2)nc2ccccc21 (stereo unspecified)	-	-	-	-	-	.	.	.	.
CCCOC(=O)Cn1c(=O)c2cc3c(=O)n(CC(=O)OCCC)c(=O)c3cc2c1=O	-	-	53	-	-	-	-	-	-
